{"source": "ChEMBL document CHEMBL1136847", "about": "“Syntheses and potential anti-prostate cancer activities of ionone-based chalcones” (Bioorg Med Chem Lett, 2009)", "key": {"[1]": {"tested_on": "Androgen receptor (Homo sapiens), P10275 [T878A]", "sequence (P10275 whole entry T878A)": "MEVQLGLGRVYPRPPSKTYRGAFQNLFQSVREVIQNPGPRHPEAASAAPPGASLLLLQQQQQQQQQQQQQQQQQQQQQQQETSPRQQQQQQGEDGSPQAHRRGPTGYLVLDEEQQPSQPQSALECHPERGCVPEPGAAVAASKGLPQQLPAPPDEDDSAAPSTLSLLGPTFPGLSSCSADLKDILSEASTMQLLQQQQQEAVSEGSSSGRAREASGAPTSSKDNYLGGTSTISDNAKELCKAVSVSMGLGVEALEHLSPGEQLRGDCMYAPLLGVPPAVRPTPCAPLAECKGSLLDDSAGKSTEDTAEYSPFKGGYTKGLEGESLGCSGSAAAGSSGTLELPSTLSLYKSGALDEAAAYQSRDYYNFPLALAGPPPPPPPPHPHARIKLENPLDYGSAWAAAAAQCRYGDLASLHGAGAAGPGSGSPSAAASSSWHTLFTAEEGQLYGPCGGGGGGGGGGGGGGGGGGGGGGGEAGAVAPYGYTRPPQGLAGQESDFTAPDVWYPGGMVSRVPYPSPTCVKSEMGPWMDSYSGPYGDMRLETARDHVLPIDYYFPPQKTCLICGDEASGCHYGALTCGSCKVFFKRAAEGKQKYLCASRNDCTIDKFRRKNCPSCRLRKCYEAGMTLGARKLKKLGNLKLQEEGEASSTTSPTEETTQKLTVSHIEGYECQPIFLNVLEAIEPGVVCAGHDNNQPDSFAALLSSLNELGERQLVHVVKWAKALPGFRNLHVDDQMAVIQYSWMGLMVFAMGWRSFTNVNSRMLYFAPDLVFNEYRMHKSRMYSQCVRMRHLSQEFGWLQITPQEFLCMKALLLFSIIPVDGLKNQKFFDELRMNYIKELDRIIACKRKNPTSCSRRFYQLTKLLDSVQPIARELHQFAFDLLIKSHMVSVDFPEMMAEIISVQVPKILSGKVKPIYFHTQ", "assay": "Antagonist activity at androgen receptor T877A mutant in human PC3 cells transiently transfected with pCMV-MMTV-Luc assessed as suppression of DHT-induced receptor transactivation", "type": "functional, cell-based", "conditions": "PC-3", "outline": "(§1)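 PC-3 cells seeded 24 h before co-transfection with MMTV-luciferase reporter (100 ng), the wild-type, T877A, W741C or H874Y AR plasmid (10 ng) and Renilla null luciferase (10 ng) using Lipofectamine 2000. Medium switched after 5 h to phenol red-free RPMI 1640 with 10% charcoal-stripped FBS. After 16 h, 0.1 nM DHT ± compound (0.1, 1.0 µM) for 24 h. Dual-luciferase read-out, Renilla-standardized, normalized to DHT alone (100%).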"}, "[2]": {"tested_on": "LNCaP", "assay": "Cytotoxicity against androgen-dependent human LNCAP cells with T877A AR mutant after 72 hrs by MTT assay", "type": "functional, cell-based", "outline": "(§2)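 Cells seeded at 6000–7000 per well in RPMI 1640 with 10% FBS, penicillin and streptomycin, left overnight, then exposed to a range of concentrations from DMSO stock (final DMSO 0.5%) for 72 h. MTT added for a further 2 h and formazan from viable cells read. IC50 taken from survival curves, 50% inhibition relative to 0.5% DMSO control; top concentration 150 µM.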"}, "[3]": {"tested_on": "PC-3", "assay": "Cytotoxicity against androgen-independent human PC3 cells after 72 hrs by MTT assay", "type": "functional, cell-based", "conditions": "PC-3, 72 h", "outline": "as §2"}, "[4]": {"tested_on": "CWR22R", "assay": "Cytotoxicity against human 22Rv1 cells with H874Y AR mutant after 72 hrs by MTT assay", "type": "functional, cell-based", "conditions": "22Rv1, 72 h", "outline": "as §2"}, "[5]": {"assay": "Cytotoxicity against androgen-independent human C4-2B cells with T877A mutant after 72 hrs by MTT assay", "type": "functional, cell-based", "conditions": "LNCaP C4-2B", "outline": "as §2"}, "[6]": {"assay": "Cytotoxicity against androgen-dependent human MDA PCa 2b cells with T877A/L701H AR mutant after 72 hrs by MTT assay", "type": "functional, cell-based", "outline": "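Seeded at 6000–7000 cells per well in BRFF-HPC1 medium with 20% FBS, incubated overnight, then treated with serial concentrations diluted from DMSO stock (final DMSO 0.5%) for 72 h. Viability by MTT, 2 h with reagent, formazan measured. IC50 from survival curves as 50% inhibition versus 0.5% DMSO vehicle; maximum concentration tested 150 µM.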"}, "[7]": {"assay": "Cytotoxicity against human RWPE1 cells after 72 hrs by MTT assay", "type": "cell-based", "conditions": "RWPE-1, 72 h", "outline": "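Non-tumorigenic prostate epithelial line plated at 6000–7000 cells per well in keratinocyte serum-free medium with 0.05 mg/mL bovine pituitary extract and 5 ng/mL EGF; overnight attachment, then compounds at various concentrations in 0.5% final DMSO for 72 h. MTT 2 h, formazan read; IC50 from survival curves versus DMSO control.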"}, "[8]": {"target": "T1, Androgen receptor (Homo sapiens) (UniProt P10275)", "T1 sequence (whole entry)": "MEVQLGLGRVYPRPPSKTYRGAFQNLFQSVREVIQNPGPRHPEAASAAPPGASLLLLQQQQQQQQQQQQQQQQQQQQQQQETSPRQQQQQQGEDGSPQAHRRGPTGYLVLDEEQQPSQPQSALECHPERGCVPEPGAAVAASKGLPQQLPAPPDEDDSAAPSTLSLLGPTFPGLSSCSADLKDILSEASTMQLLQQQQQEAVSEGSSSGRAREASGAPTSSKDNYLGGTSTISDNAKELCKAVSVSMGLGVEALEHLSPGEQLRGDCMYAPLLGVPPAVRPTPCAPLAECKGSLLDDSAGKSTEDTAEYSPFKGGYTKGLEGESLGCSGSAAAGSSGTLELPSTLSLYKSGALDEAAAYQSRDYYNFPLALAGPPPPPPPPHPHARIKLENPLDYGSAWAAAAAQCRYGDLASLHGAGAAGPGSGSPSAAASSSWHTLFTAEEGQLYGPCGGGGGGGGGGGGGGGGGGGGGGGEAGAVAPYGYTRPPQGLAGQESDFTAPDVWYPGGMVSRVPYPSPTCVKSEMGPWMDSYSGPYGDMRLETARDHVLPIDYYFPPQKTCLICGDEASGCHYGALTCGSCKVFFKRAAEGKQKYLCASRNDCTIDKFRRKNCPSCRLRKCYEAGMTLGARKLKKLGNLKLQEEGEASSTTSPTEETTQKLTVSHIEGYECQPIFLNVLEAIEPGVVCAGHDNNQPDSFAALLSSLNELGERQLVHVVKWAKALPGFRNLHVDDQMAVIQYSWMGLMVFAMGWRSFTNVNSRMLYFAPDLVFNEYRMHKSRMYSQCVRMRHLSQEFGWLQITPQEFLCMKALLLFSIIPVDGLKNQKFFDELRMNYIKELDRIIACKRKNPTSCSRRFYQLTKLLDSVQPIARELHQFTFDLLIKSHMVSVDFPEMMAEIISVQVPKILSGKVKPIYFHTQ", "assay": "Antagonist activity at wild type androgen receptor in human PC3 cells transiently transfected with pCMV-MMTV-Luc assessed as suppression of DHT-induced receptor transactivation", "type": "functional, cell-based", "conditions": "PC-3", "outline": "as §1"}, "[9]": {"tested_on": "T2, Androgen receptor (Homo sapiens), P10275 [W742C]", "T2 sequence (whole entry)": "T1 sequence (whole entry) with W742C", "assay": "Antagonist activity at androgen receptor W741C mutant in human PC3 cells transiently transfected with pCMV-MMTV-Luc assessed as suppression of DHT-induced receptor transactivation", "type": "functional, cell-based", "conditions": "PC-3", "outline": "as §1"}}, "note": "Changes are numbered by the printed parent chain.", "data": [{"smiles": "CC1=C(/C=C/C(=O)/C=C/c2cccc(C(F)(F)F)c2)C(C)(C)CCC1O", "note": "(centres undefined)", "values": [{"measurement": "Activity", "setting": "[1]", "result": "Dose-dependent effect"}, {"measurement": "IC50", "setting": "[2]", "result": 0.74, "unit": "µM"}, {"measurement": "IC50", "setting": "[3]", "result": 3.5, "unit": "µM"}, {"measurement": "IC50", "setting": "[4]", "result": 1.7, "unit": "µM"}, {"measurement": "IC50", "setting": "[5]", "result": 1.4, "unit": "µM"}, {"measurement": "IC50", "setting": "[6]", "result": 2.6, "unit": "µM"}, {"measurement": "IC50", "setting": "[7]", "result": 0.73, "unit": "µM"}, {"measurement": "Activity", "setting": "[8]", "result": "Dose-dependent effect"}, {"measurement": "Activity", "setting": "[9]", "result": "Dose-dependent effect"}]}]}
